Columns and labels:
[1] = Cytotoxicity against human HCC827 cells assessed as decrease in cell viability after 72 hrs by MTT assay; format: functional, cell-based; details: HCC827, 72 h
Method in brief: (§1)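 Cells kept in RPMI 1640 with 10% FBS at 37 °C, 5% CO2, passaged every 2-3 days; seeded at 5,000-7,000 cells/well and left 24 h. Compounds dissolved in 1% DMSO, diluted in fresh medium to 1, 4, 16 and 32 µM, added in sextuplicate; 72 h exposure. MTT added for 3-4 h, medium removed, DMSO added for 15 min at 37 °C, OD read at 540 nm.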

[2] = Cytotoxicity against human NCI-H1975 cells assessed as decrease in cell viability after 72 hrs by MTT assay; format: functional, cell-based; details: NCI-H1975, 72 h; method in brief: as §1
[3] = Cytotoxicity against human NCI-H460 cells assessed as decrease in cell viability after 72 hrs by MTT assay; format: functional, cell-based; details: NCI-H460, 72 h; method in brief: as §1
[4] = Cytotoxicity against human A549 cells assessed as decrease in cell viability after 72 hrs by MTT assay; format: functional, cell-based; details: A549, 72 h; method in brief: as §1
[5] = Aqueous solubility of the compound; format: physicochemical
[6] = Growth inhibition of human NCI-H460 cells after 48 hrs by SRB assay; format: functional; details: NCI-H460, 48 h
[7] = Growth inhibition of human NCI-H322M cells after 48 hrs by SRB assay; format: functional; details: for CC50: read-out: LC50 (the source's name)
[8] = Cytotoxicity against human HOP92 cells assessed as cell growth at 10 uM after 48 hrs by SRB assay relative to control; format: functional; details: HOP-92, 48 h, read-out: Activity
[9] = Cytotoxicity against human NCI-H23 cells assessed as cell growth at 10 uM after 48 hrs by SRB assay relative to control; format: functional; details: NCI-H23, 48 h, read-out: Activity
[10] = Growth inhibition of human EKVX cells after 48 hrs by SRB assay; format: functional
[11] = Growth inhibition of human NCI-H226 cells after 48 hrs by SRB assay; format: functional; details: NCI-H226, 48 h
[12] = Growth inhibition of human HOP62 cells after 48 hrs by SRB assay; format: functional; details: HOP-62, 48 h
[13] = Cytotoxicity against human HOP62 cells assessed as cell growth at 10 uM after 48 hrs by SRB assay relative to control; format: functional; details: HOP-62, 48 h, read-out: Activity
[14] = Cytotoxicity against human EKVX cells assessed as cell growth at 10 uM after 48 hrs by SRB assay relative to control; format: functional; details: read-out: Activity
[15] = Cytotoxicity against human NCI-H322M cells assessed as cell growth at 10 uM after 48 hrs by SRB assay relative to control; format: functional; details: read-out: Activity
[16] = Cytotoxicity against human NCI-H460 cells assessed as cell growth at 10 uM after 48 hrs by SRB assay relative to control; format: functional; details: NCI-H460, 48 h, read-out: Activity
[17] = Cytotoxicity against human NCI-H226 cells assessed as cell growth at 10 uM after 48 hrs by SRB assay relative to control; format: functional; details: NCI-H226, 48 h, read-out: Activity
[18] = Growth inhibition of human HOP92 cells after 48 hrs by SRB assay; format: functional; details: HOP-92, 48 h
[19] = Growth inhibition of human NCI-H522 cells after 48 hrs by SRB assay; format: functional; details: NCI-H522, 48 h
[20] = Growth inhibition of human NCI-H23 cells after 48 hrs by SRB assay; format: functional; details: NCI-H23, 48 h
[21] = Cytotoxicity against human A549 cells assessed as cell growth at 10 uM after 48 hrs by SRB assay relative to control; format: functional; details: A549, 48 h, read-out: Activity
[22] = Growth inhibition of human A549 cells after 48 hrs by SRB assay; format: functional; details: A549, 48 h
[23] = Cytotoxicity against human NCI-H522 cells assessed as cell growth at 10 uM after 48 hrs by SRB assay relative to control; format: functional; details: NCI-H522, 48 h, read-out: Activity
[24] = read-out: LC50 (the source's name)

Structure (SMILES): COCCOCCOCc1n(Cc2ccc3ccccc3c2)c2cc(C)c(C)cc2[n+]1Cc1ccc2ccccc2c1.[Br-]
- IC50 [1]: 2 µM
- IC50 [2]: < 1 µM
- IC50 [3]: < 1 µM
- IC50 [4]: 2 µM
- solubility [5]: 1000 µg/mL

Structure (SMILES): Cc1n(Cc2ccc3ccccc3c2)c2ccccc2[n+]1Cc1ccc2ccccc2c1.[Br-]
- GI50 [6]: 1.47 µM
- TGI [6]: 3.02 µM
- GI50 [7]: 1.56 µM
- TGI [7]: 3 µM
- CC50 [7]: 5.78 µM
- growth at 10 µM [8]: -68.2%
- IC50 [1]: 4 µM
- growth at 10 µM [9]: -29.5%
- GI50 [10]: 1.78 µM
- TGI [10]: 4.08 µM
- GI50 [11]: 1.44 µM
- TGI [11]: 3.2 µM
- GI50 [12]: 1.69 µM
- TGI [12]: 3.24 µM
- growth at 10 µM [13]: -62%
- IC50 [2]: 2 µM
- IC50 [3]: 3 µM
- growth at 10 µM [14]: 9.57%
- growth at 10 µM [15]: 9.37%
- growth at 10 µM [16]: -73.9%
- growth at 10 µM [17]: -9.12%
- GI50 [18]: 0.0317 µM
- LC50 [18]: 5.03 µM
- TGI [18]: 2.06 µM
- IC50 [4]: 4 µM
- GI50 [19]: 0.036 µM
- TGI [19]: 2.27 µM
- TGI [20]: 2.76 µM
- growth at 10 µM [21]: 8.96%
- GI50 [22]: 1.76 µM
- LC50 [22]: 6.55 µM
- TGI [22]: 3.4 µM
- solubility [5]: < 500 µg/mL

Structure (SMILES): O=C(OCc1ccc2ccccc2c1)c1ccc2c(c1)n(Cc1ccc3ccccc3c1)c[n+]2Cc1ccc2ccccc2c1.[Br-]
- IC50 [1]: 7 µM
- IC50 [2]: 4 µM
- IC50 [3]: 4 µM
- IC50 [4]: 7 µM
- solubility [5]: < 500 µg/mL

Structure (SMILES): OCCCc1n(Cc2ccc3ccccc3n2)c2ccccc2[n+]1Cc1ccc2ccccc2c1.[Br-]
- IC50 [1]: 11 µM
- IC50 [2]: 3 µM
- IC50 [3]: 4 µM
- IC50 [4]: 12 µM
- solubility [5]: < 500 µg/mL

Structure (SMILES): COC(=O)c1cc2c(cc1C(=O)OC)[n+](Cc1ccc3ccccc3c1)cn2Cc1ccc2ccccc2c1.[Br-]
- growth at 10 µM [8]: 84.7%
- IC50 [1]: 20 µM
- growth at 10 µM [9]: 93.2%
- growth at 10 µM [13]: 78.8%
- IC50 [2]: 15 µM
- IC50 [3]: 26 µM
- growth at 10 µM [14]: 94.3%
- growth at 10 µM [15]: 90.6%
- growth at 10 µM [16]: 94.5%
- growth at 10 µM [17]: 77.7%
- growth at 10 µM [23]: 77.3%
- IC50 [4]: 23 µM
- growth at 10 µM [21]: 92.2%
- solubility [5]: < 500 µg/mL

Structure (SMILES): COC(=O)c1ccc2c(c1)n(Cc1ccc3ccccc3c1)c[n+]2Cc1ccc2ccccc2c1.[Br-]
- growth at 10 µM [8]: -10.7%
- IC50 [1]: 12 µM
- growth at 10 µM [9]: 34.6%
- growth at 10 µM [13]: 63.8%
- IC50 [2]: 7 µM
- IC50 [3]: 9 µM
- growth at 10 µM [14]: 71%
- growth at 10 µM [15]: 57.2%
- growth at 10 µM [16]: 28.6%
- growth at 10 µM [17]: 61.3%
- growth at 10 µM [23]: 26.3%
- IC50 [4]: 16 µM
- growth at 10 µM [21]: 75%
- solubility [5]: < 500 µg/mL

Structure (SMILES): Cc1cc2c(cc1C)[n+](Cc1ccc3ccccc3n1)cn2Cc1ccc2ccccc2n1.[Cl-]
- GI50 [6]: 0.63 µM
- LC50 [6]: 6.2 µM
- TGI [6]: 2.21 µM
- GI50 [7]: 1.37 µM
- TGI [7]: 8.62 µM
- CC50 [7]: 30.5 µM
- growth at 10 µM [8]: -27.3%
- IC50 [1]: 3 µM
- growth at 10 µM [9]: 1.58%
- GI50 [10]: 2.29 µM
- LC50 [10]: 66 µM
- TGI [10]: 11.1 µM
- GI50 [11]: 1.59 µM
- LC50 [11]: > 100 µM
- TGI [11]: 4.01 µM
- GI50 [12]: 1.27 µM
- TGI [12]: 3.13 µM
- CC50 [12, 24]: 7.72 µM
- growth at 10 µM [13]: 4.38%
- IC50 [2]: < 1 µM
- IC50 [3]: 2 µM
- growth at 10 µM [14]: 39.6%
- growth at 10 µM [15]: 36%
- growth at 10 µM [16]: 0.34%
- growth at 10 µM [17]: 9.61%
- GI50 [18]: 0.484 µM
- LC50 [18]: 5.22 µM
- TGI [18]: 2 µM
- IC50 [4]: 4 µM
- GI50 [19]: 0.704 µM
- TGI [19]: 2.47 µM
- CC50 [19, 24]: 6.89 µM
- GI50 [20]: 0.736 µM
- LC50 [20]: 29.6 µM
- TGI [20]: 3.53 µM
- growth at 10 µM [21]: 30.4%
- GI50 [22]: 2.83 µM
- LC50 [22]: 63.5 µM
- TGI [22]: 13 µM
- solubility [5]: 1400 µg/mL

— ChEMBL document CHEMBL3868630, “Synthesis, anti-proliferative activity, SAR study, and preliminary in vivo toxicity study of substituted N,N'-bis(arylmethyl)benzimidazolium salts against a panel of non-small cell lung cancer cell lines” (Bioorg Med Chem, 2017)
